The source made the active and inactive calls. The calls are words filed in the database; no cut-off is given here.
Experiments:
[1] = tested on: HeLa; test: Induction of autophagy in human HeLa cells assessed as conversion of LC3-1 protein to LC3-2 protein at 25 uM after 24 hrs by Western blot analysis; format: functional, cell-based
Outline: (§1)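 HeLa incubated 24 h with DENSPM (25 µM) or spermidine (8 mM); LC3-I/LC3-II processing by Western blot of 50 µg protein with monoclonal anti-LC3 antibody.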

[2] = tested on: HeLa; test: Induction of apoptosis in human HeLa cells assessed as increase in caspase 3/7 activity at 25 uM after 24 hrs by DEVD-based fluorometric analysis; format: functional, cell-based
Outline: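 HeLa treated 24 h with 25 µM DENSPM (positive control) or the indicated concentrations of compound; DEVDase (caspase 3/7) activity measured. Means ± S.E.M. of three replicates vs control.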

[3] = tested on: HeLa; test: Cytotoxicity against human HeLa cells assessed as decrease in cell survival at 25 uM after 24 hrs by trypan blue exclusion assay relative to control; format: functional; details: read-out: Survival
Outline: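 HeLa cells grown in EMEM with 10% FBS, 1% glutamine, 1% nonessential amino acids, 1 mM pyruvate and antibiotics at 37 °C in 5% CO2. Compound added from DMSO stock (DMSO 0.1% of volume; controls got DMSO only) and exposed 24 h. Viability read by trypan blue exclusion in triplicate samples, at least 10 fields counted. Survival given as % viable cells versus control.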

[4] = tested on: HeLa; test: Induction of autophagy in human HeLa cells assessed as conversion of LC3-1 protein to LC3-2 protein at 8 mM after 24 hrs by Western blot analysis; format: functional, cell-based; outline: as §1
[5] = tested on: Thymocyte; test: Cytotoxicity against rat thymocytes assessed as cell survival after 24 hrs by trypan blue exclusion assay; format: cell-based
Outline: (§2)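 Cells exposed 24 h to increasing concentrations (DMSO vehicle, 0.1% of medium; controls got DMSO) at 37 °C, 5% CO2. Viability by trypan blue exclusion, triplicate samples, at least 10 fields counted each; survival as % of viable cells vs control. IC50 read from dose–response curve as concentration giving 50% survival.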

[6] = Cytotoxicity against human C-28/I2 cells assessed as cell survival after 24 hrs by trypan blue exclusion assay; format: cell-based; details: C28/I2, 24 h; outline: as §2
[7] = tested on: HeLa; test: Cytotoxicity against human HeLa cells assessed as cell survival after 24 hrs by trypan blue exclusion assay; format: functional, cell-based; outline: as §2

Question: With `CCNCCCNCCCNCCCNCC` [BIS(ETHYL)NORSPERMINE] as the molecule, how does the Activity [1] read?
Answer: Its Activity is “inactive”.

Question: And the Activity [2]?
Answer: Its Activity is “Active”.

Question: And the viability at 25 µM [3]?
Answer: Its viability at 25 µM is 50%.

Question: Which Activity [4] does the source give for `NCCCCNCCCN` here?
Answer: Its Activity is “Active”.

Question: Which results are given for `COc1ccccc1CNCCCCCCNCCCCCCCCNCCCCCCNCc1ccccc1OC` [METHOCTRAMINE]?
Answer: IC50 [5]: > 100 µM; IC50 [6]: > 100 µM; IC50 [7]: > 100 µM
